Assay results: PubChem BioAssay
The source made the active and inactive calls.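 The calls were made as follows, unless noted: active = a full or partial loss of lipid-probe fluorescence in the fish gall bladder, intestine or both, judged by eye; inactive = no fluorescence loss, or compound toxic to the fish.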

Assays:
[1] = inhibitors of TNFa-induced NFkB p65 translocation, primary screen, imaging, HUVEC, MLSMR starter and 10KST1 sets (AID 438;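 active = inhibition above 20% together with a positive visual image hit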;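 also: compound added about 3h40 before a 20 min TNFalpha stimulation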;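 as to inhibition: signal is the nuclear over cytoplasmic p65 intensity ratio per well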); settings: HUVEC TNFa-induced p65 nuclear translocation; cell count: measured here: nuclei count (cytotoxicity indicator), at 2.08 µM; inhibition: at 2 µM, stronger effect = higher value, 0% TNFa-plus-vehicle, 100% no-TNFa wells
[2] = inhibitors of E-selectin induction by TNFa, primary screen, imaging, HUVEC, immunofluorescence, MLSMR starter and 10KST1 sets (AID 487;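 active = visually confirmed hit in the image check and inhibition above 20%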;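 as to inhibition: signal is fraction of cell area covered by stained E-selectin grains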;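 as to nuclei count: 100% = median nuclei count of all wells on the same plate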); settings: HUVEC TNFalpha-induced E-selectin immunofluorescence imaging, at 2 µM; inhibition: stronger effect = higher value; nuclei count: measured here: cell number, toxicity
[3] = DUSP6 inhibitors restoring Erk phosphorylation by chemical complementation, primary imaging in DUSP6-transfected HeLa (AID 609;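 active = compounds giving at least 50% inhibition in the cell-based MKP-3 phosphatase rescue imaging test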;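 as to inhibition: phospho-Erk level distribution per well compared with pooled transfected vehicle control wells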); settings: HeLa MKP-3 transfected, phospho-Erk imaging KS statistic, at 10 µM, cells stimulated with TPA for 15 min
[4] = molecular target: Dual specificity protein phosphatase 6 (Homo sapiens) (UniProt Q16828); experiment: as above; settings: HeLa MKP-3 transfected, phospho-Erk imaging KS statistic; at 10 µM; stronger effect = higher value; cells stimulated with TPA for 15 min
Dual specificity protein phosphatase 6 (Homo sapiens), sequence (Q16828 whole entry, looked up): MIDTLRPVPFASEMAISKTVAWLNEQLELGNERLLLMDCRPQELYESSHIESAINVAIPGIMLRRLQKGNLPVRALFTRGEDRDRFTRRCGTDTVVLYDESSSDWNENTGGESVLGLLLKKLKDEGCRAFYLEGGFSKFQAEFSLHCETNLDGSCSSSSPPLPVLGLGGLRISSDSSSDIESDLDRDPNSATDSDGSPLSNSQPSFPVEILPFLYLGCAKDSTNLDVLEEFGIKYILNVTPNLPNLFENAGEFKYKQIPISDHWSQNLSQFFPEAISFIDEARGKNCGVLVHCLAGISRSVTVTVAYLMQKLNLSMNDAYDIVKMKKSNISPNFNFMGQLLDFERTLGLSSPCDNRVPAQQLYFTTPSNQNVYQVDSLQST

[5] = molecular target: Voltage-gated potassium channel subunit beta-2 (Rattus norvegicus) (UniProt P62483); experiment: KvBeta enzyme negative modulators, primary screen, biochemical, NADPH fluorescence (AID 622;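 active = fluorescence slope higher than the sample average by over 3 SD, cut at about -0.22 in these data, passing the limit was not always enough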;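 also: slope of raw intensity against log time taken from 70 to 1610 s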); settings: recombinant KvBeta, 4-cyanobenzaldehyde reduction, at 10 µM, stronger effect = higher value
Voltage-gated potassium channel subunit beta-2 (Rattus norvegicus), sequence (P62483 whole entry, looked up): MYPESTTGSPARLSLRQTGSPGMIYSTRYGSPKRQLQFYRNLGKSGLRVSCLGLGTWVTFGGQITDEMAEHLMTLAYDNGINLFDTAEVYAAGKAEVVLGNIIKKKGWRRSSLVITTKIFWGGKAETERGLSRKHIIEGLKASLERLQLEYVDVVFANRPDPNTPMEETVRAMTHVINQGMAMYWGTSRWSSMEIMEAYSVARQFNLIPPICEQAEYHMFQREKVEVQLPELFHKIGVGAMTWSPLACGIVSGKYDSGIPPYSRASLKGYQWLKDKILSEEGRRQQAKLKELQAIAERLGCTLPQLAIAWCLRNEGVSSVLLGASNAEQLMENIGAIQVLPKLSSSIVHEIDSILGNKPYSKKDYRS

[6] = molecular target: Voltage-gated potassium channel subunit beta-2 (Rattus norvegicus) (UniProt P62483); experiment: KvBeta positive modulators, primary screen, biochemical, NADPH fluorescence (AID 623;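 active = NADPH fluorescence slope more negative than the mean of all samples by about 3 SD, 99.7% confidence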;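 also: fluorescence intensity change per second fitted from 20 to 320 s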); settings: Recombinant KvBeta, NADPH fluorescence decrease slope, 10 min; at 10 µM; stronger effect = lower value
[7] = molecular target: Alpha-2C adrenergic receptor (Homo sapiens) (UniProt P18825); experiment: modulators of alpha2C/GIRK thallium flux, primary screen, cell-based, HEK293 alpha2C/GIRK1/2 (AID 624;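 active = fluorescence slope after compound addition differing from the mean of all screened samples at 99.7% confidence, in either direction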;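 also: slope of fluorescence ratio to pre-addition baseline per second over 15 to 24 s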); settings: thallium flux BTC fluorescence, at 10 µM, actives lie on both sides
Alpha-2C adrenergic receptor (Homo sapiens), sequence (P18825 whole entry, looked up): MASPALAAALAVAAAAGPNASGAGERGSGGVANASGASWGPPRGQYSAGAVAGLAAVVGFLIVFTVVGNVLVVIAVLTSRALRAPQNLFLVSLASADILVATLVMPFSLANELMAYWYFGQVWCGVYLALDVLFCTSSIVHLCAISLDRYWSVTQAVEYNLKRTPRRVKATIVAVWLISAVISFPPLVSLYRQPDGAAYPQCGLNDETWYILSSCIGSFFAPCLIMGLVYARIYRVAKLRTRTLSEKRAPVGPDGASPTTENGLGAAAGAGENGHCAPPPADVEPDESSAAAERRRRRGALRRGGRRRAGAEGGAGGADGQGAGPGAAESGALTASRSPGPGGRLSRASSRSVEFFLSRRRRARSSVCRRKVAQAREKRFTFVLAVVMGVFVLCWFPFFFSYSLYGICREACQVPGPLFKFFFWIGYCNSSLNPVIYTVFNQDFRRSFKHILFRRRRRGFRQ

[8] = inhibitors of larval lipid processing in zebrafish, primary screen, whole organism, PED6 fluorescence, gall bladder and intestine (AID 686); settings: Zebrafish larvae PED6 lipid processing, fluorescence scoring; screened at 20 µM (by protocol);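 also: larvae 5 to 7 days old with five fish per well; signal comes from phospholipase A2 cleavage of quenched PED6 carried via bile; overnight exposure to compound and PED6 before scoring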
How it was run: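 Test system – live zebrafish larvae aged 5-7 days, whole organism · Buffer or medium – E3 fish medium · Reagent – quenched phospholipase substrate PED6, 100 nM final, ingested by larvae · Doses – 20 µM single dose · Incubation – overnight compound and PED6 incubation · Technique – visual fluorescence microscopy scoring of gall bladder, gut · Read-out basis – visual per-well fluorescence inhibition score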

[9] = inhibitors of Chlamydomonas gravitaxis, primary screen, whole organism, Chlamydomonas reinhardtii, WT vs cilia-less mutant, absorbance, 96-well (AID 463189;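 active = inhibition at or above 50% relative to wild type and mutant plate controls; inactive = inhibition below 50%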;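 also: 0% = wild type cc124 cells in DMSO and 100% = ciliumless bld1 mutant cells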); settings: OD600 absorbance, 2 days, at 10 µM, stronger effect = higher value
[10] = measured here: cell density z-score
[11] = measured here: nuclear c-Myc green intensity z-score
[12] = measured here: nuclear pErk red intensity z-score, stronger effect = higher value

Compound | cell count [1] | inhibition [1] | inhibition [2] | nuclei count [2] | z-score [3, 10] | z-score [3, 11] | z-score [3, 12] | inhibition [4] | fluorescence slope [5] | NADPH fluorescence slope [6] | slope [7] | outcome [8] | inhibition [9]
CNc1oc(-c2ccc(Cl)cc2)nc1C#N | 444 | -4.2% (inactive) | -114% (inactive) | 169% | -1.3 | -0.483 | -0.6 | 6.04% (inactive) | -0.263 (inactive) | -4.5e-06 (inactive) | 0.00621 (inactive) | inactive | 7.15% (inactive)
CC(=O)C1=C(O)C(=O)N(c2cccc(C(=O)O)c2)C1c1ccc(F)cc1 (stereo unspecified) | 580 | -13% (inactive) | -65.7% (inactive) | 160% | -0.487 | -0.742 | 1.35 | -6.06% (inactive) | -0.509 (inactive) | -3.9e-05 (inactive) | 0.00665 (inactive) | inactive | -5.48% (inactive)
Cn1c(=O)cc(NCc2ccccc2)[nH]c1=O | 451 | -5.5% (inactive) | -114% (inactive) | 164% | 1.39 | -0.42 | -0.956 | -0.624% (inactive) | -0.333 (inactive) | 5.7e-06 (inactive) | 0.00621 (inactive) | inactive | -4.62% (inactive)
Nc1nnc(CSc2ccc(Cl)cc2)s1 | 605 | -14% (inactive) | 33.5% (inactive) | 171% | 0.155 | -0.0933 | -0.139 | -7.86% (inactive) | -0.369 (inactive) | -4.8e-05 (inactive) | 0.00734 (inactive) | inactive | 6.7% (inactive)
Cc1cccc(C)c1NC(=O)CSCC(=O)c1ccc(O)c(O)c1 | 364 | -4.2% (inactive) | -100% (inactive) | 158% | 0.118 | 0.467 | 0.0935 | 24.7% (inactive) | -0.4 (inactive) | -6.4e-05 (inactive) | 0.00773 (inactive) | inactive | -8.43% (inactive)
O=C1[C@@H]2[C@H](C(=O)N1n1cnnc1)[C@H]1C=C[C@@H]2C1 | 618 | -4.3% (inactive) | -49.4% (inactive) | 143% | -1.23 | -0.0869 | -0.601 | 4.25% (inactive) | -0.529 (inactive) | -6.9e-05 (inactive) | 0.00514 (inactive) | inactive | 13.5% (inactive)
Cc1cc(=O)oc(C)c1C(=O)Nc1cccc2nonc12 | 404 | -0.5% (inactive) | -61.8% (inactive) | 132% | 1.68 | -1.68 | -0.173 | -4.7% (inactive) | -0.297 (inactive) | -2.7e-05 (inactive) | 0.00487 (inactive) | inactive | -5.97% (inactive)
CCSc1nc(N)c2c3c(sc2n1)CCC3 | 602 | -14.1% (inactive) | -20.6% (inactive) | 146% | 0.476 | 0.818 | 0.254 | 7.7% (inactive) | -0.408 (inactive) | -4.9e-05 (inactive) | 0.00637 (inactive) | inactive | -5.03% (inactive)
CC(C)Cn1cnc2c(c1=O)c1nc3ccccc3nc1n2Cc1ccc2c(c1)OCO2 | 361 | -3.7% (inactive) | -15.2% (inactive) | 149% | 0.279 | -0.729 | -0.248 | 9.42% (inactive) | -0.393 (inactive) | -0.000121 (inactive) | 0.00801 (inactive) | inactive | 1.23% (inactive)
CCOC(=O)C1CCCN(c2nc3ccccc3nc2C(C#N)C(=O)OCCOC)C1 (stereo unspecified) | 542 | -14.7% (inactive) | -102% (inactive) | 160% | 0.574 | 2.29 | -0.983 | 4.72% (inactive) | -0.48 (inactive) | -4.8e-05 (inactive) | 0.0042 (inactive) | active; weak signal in gallbladder and intestine | 6.3% (inactive)
COc1ccc(-c2nnc3sc(-c4ccccc4OC)nn23)cc1 | 615 | -8.4% (inactive) | -30.4% (inactive) | 153% | 0.537 | -0.23 | -1.1 | -11.5% (inactive) | -0.413 (inactive) | -4.4e-05 (inactive) | 0.00877 (inactive) | inactive | 12.7% (inactive)
COC(=O)CSc1nnc2n(-c3ccc(OC)cc3)c(=O)c3c4c(sc3n12)CCCCC4 | 607 | -2.8% (inactive) | -233% (inactive) | 149% | -0.0268 | 0.911 | -4.12 | 1.04% (inactive) | -0.411 (inactive) | -4.4e-05 (inactive) | 0.00667 (inactive) | inactive | -10.1% (inactive)
CC(C)(C)C1CCC2(CC1)C(C#N)=C(SCC(=O)Nc1ccccc1)NC(=O)C2C#N (stereo unspecified) | 390 | -3.7% (inactive) | -138% (inactive) | 85.7% | -1.51 | -1.06 | -0.683 | 9.39% (inactive) | -0.461 (inactive) | 9.2e-06 (inactive) | 0.0063 (inactive) | inactive; toxic | 10.8% (inactive)
CN1CCN(c2ncnc3c2[nH]c2ccc(F)cc23)CC1 | 330 | -15.6% (inactive) | -17.5% (inactive) | 64.2% | -0.484 | 0.264 | -0.525 | -8.76% (inactive) | -0.382 (inactive) | -8e-05 (inactive) | 0.00525 (inactive) | inactive | 32.3% (inactive)
Cc1ccc(C)c(OCc2nnc(NC(=O)c3ccco3)s2)c1 | 656 | -2.1% (inactive) | 37.1% (inactive) | 191% | -0.0885 | 2.13 | -0.0889 | -4.27% (inactive) | -0.389 (inactive) | -5.4e-05 (inactive) | 0.0056 (inactive) | inactive | -2.58% (inactive)
COCc1cc(C)nc(SCC(=O)Nc2ccc(C)c(C)c2)c1C#N | 618 | -2.6% (inactive) | -92.9% (inactive) | 161% | -2.03 | 0.714 | 1.02 | 5.65% (inactive) | -0.269 (inactive) | -9.9e-06 (inactive) | 0.00532 (inactive) | inactive | -8.23% (inactive)
COC(=O)COn1c(SCC(=O)OC)nc2ccccc2c1=O | 300 | -3.5% (inactive) | -6.8% (inactive) | 89.2% | -1.82 | 0.261 | 0.27 | -8.59% (inactive) | -0.442 (inactive) | -0.000116 (inactive) | 0.00782 (inactive) | inactive | -12.1% (inactive)
CCCCC1CC1C(=O)Nc1ccc(OC)c(OC)c1 (stereo unspecified) | 421 | -0.9% (inactive) | -42.1% (inactive) | 190% | -1.27 | -0.533 | 0.586 | -8.95% (inactive) | -0.39 (inactive) | -2.3e-05 (inactive) | 0.00756 (inactive) | inactive | 22% (inactive)
Cc1c(NS(=O)(=O)c2cccc3nsnc23)c(=O)n(-c2ccccc2)n1C | 549 | -1.1% (inactive) | -51.8% (inactive) | 154% | 0.537 | 0.599 | -0.221 | -6.06% (inactive) | -0.499 (inactive) | -3.8e-05 (inactive) | 0.00709 (inactive) | inactive | -6.26% (inactive)
CCOC(=O)C1Cc2c([nH]c3ccccc23)C(C)N1 (stereo unspecified) | 640 | -12.2% (inactive) | -61.9% (inactive) | 176% | -0.293 | -0.384 | -0.135 | -18.6% (inactive) | -0.422 (inactive) | -5.9e-05 (inactive) | 0.00514 (inactive) | inactive | -12.3% (inactive)
CCN(CC)CCCN1C(=O)C(O)=C(C(=O)c2ccc(C)o2)C1c1ccc(C)o1 (stereo unspecified) | 581 | -17.5% (inactive) | -104% (inactive) | 153% | 0.106 | 0.341 | 0.337 | -2.47% (inactive) | -0.485 (inactive) | -5.2e-05 (inactive) | 0.00555 (inactive) | inactive | 4.2% (inactive)
CCOC(=O)NC(O)C(=O)c1cccs1 (stereo unspecified) | 507 | -20.3% (inactive) | -205% (inactive) | 153% | 1.4 | -0.239 | -0.163 | 22.3% (inactive) | -0.5 (inactive) | -0.000158 (inactive) | 0.00426 (inactive) | inactive | 16.4% (inactive)
CCOC(=O)C(C#N)C(Cc1ccccc1)c1ccco1 (stereo unspecified) | 590 | -3% (inactive) | -70.2% (inactive) | 166% | 1.19 | -0.726 | -0.042 | 2.46% (inactive) | -0.488 (inactive) | -0.000162 (inactive) | 0.00534 (inactive) | inactive | 6.44% (inactive)
COc1ccc(/C(O)=C2\C(=O)C(=O)N(CCN3CCOCC3)C2c2ccccc2OC)cc1 (stereo unspecified) | 562 | -10.5% (inactive) | -38.1% (inactive) | 164% | 1.03 | -1.74 | 0.476 | -7.86% (inactive) | -0.486 (inactive) | -2.2e-05 (inactive) | 0.00695 (inactive) | inactive | -2.72% (inactive)
Clc1ccc2nc(CSc3nc4ccccc4o3)cn2c1 | 405 | -12.3% (inactive) | -79.3% (inactive) | 99.4% | -0.399 | -0.856 | -1.36 | 11.9% (inactive) | -0.49 (inactive) | -0.000153 (inactive) | 0.00552 (inactive) | inactive | -14.7% (inactive)
Cc1[nH]c2ccc3c(ncn3CCC#N)c2c1C | 616 | -7.5% (inactive) | -48.6% (inactive) | 166% | -0.136 | 0.347 | 0.974 | 18.2% (inactive) | -0.5 (inactive) | -3.5e-05 (inactive) | 0.00512 (inactive) | inactive | 11.7% (inactive)
O=C(Nc1ncn[nH]1)c1c(Cl)ccc(Cl)c1Cl | 597 | -1.6% (inactive) | 20% (inactive) | 162% | -1.37 | 0.992 | 0.69 | -15% (inactive) | -0.362 (inactive) | -8.7e-06 (inactive) | 0.00528 (inactive) | inactive | 0.721% (inactive)
